Drawing on ChEMBL document CHEMBL1158781, “Indole alkaloids and other constituents of Rauwolfia serpentina” (J Nat Prod, 2005), this text covers Activity and IC50 for eight molecules.

Activity calls are given as the source filed them. The rule behind the calls is not given here.

One test is filed under the species Homo sapiens. The test is described as follows: (§1) Inhibition of human recombinant DNA topoisomerase-2. Summed up: (§2)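 Recombinant human topo II (2 units) relaxing supercoiled pUC19 DNA (0.25 µg). Inhibitor added in 10% DMSO; 30 min at 37 °C. Stopped with sarkosyl loading buffer, run on 1% agarose in TAE, EtBr stain, conversion to relaxed form scored under UV.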

In test [1] the target is T1, DNA topoisomerase 1 (Homo sapiens) (UniProt P11387).
T1 sequence (whole entry): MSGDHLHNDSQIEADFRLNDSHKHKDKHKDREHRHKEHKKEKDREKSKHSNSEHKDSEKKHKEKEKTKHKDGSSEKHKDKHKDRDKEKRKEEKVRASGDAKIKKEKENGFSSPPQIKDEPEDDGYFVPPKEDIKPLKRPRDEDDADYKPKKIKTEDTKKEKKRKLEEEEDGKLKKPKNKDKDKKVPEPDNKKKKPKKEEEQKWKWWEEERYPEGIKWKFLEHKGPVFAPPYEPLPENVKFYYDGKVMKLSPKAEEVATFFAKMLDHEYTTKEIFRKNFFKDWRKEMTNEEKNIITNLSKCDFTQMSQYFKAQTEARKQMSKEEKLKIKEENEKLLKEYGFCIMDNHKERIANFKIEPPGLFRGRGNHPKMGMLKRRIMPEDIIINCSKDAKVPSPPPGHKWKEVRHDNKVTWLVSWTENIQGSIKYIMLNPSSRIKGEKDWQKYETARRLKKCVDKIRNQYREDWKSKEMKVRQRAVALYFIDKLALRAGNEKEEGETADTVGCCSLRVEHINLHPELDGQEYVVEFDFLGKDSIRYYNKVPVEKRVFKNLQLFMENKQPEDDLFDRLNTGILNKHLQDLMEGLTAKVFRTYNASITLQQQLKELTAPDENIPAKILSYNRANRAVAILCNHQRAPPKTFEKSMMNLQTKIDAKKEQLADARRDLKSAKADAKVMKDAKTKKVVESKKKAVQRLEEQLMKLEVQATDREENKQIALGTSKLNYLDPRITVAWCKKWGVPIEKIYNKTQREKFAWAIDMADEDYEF
The test is described as follows: (§3) Inhibition of human recombinant DNA topoisomerase1. Summed up: (§4)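 Recombinant human topo I (2 units) relaxing pBR322 DNA (0.25 µg). Buffer: 10 mM Tris-HCl pH 7.9, 1 mM EDTA, 150 mM NaCl, 0.1% BSA, 0.1 mM spermidine, 5% glycerol. Inhibitor added in 10% DMSO; 30 min at 37 °C. Sarkosyl stop, 1% agarose/TAE gel, EtBr stain, relaxed DNA seen under UV.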

The next test concerns HL-60. The test is described as follows: Cytotoxicity against human HL60 cells by MTT assay. The test is classed as functional, cell-based. The procedure, abridged: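 HL-60 human promyelocytic leukemia cells grown in RPMI 1640 with 10% FBS, penicillin and streptomycin at 37 °C under 5% CO2. Cells plated at 3 × 10^5 per well with a range of alkaloid concentrations. Compounds supplied as 10 mM PBS stocks and diluted into growth medium just before use. Survival read out by MTT.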

Test [2] in a line: as §1. Summed up: as §2
A further test concerns the target T2, DNA topoisomerase 1 (Homo sapiens, UniProt P11387).
T2 sequence (P11387 whole entry): T1 sequence (whole entry)
Described as §3. The procedure, abridged: as §4

Consider `COC(=O)[C@H]1[C@H]2C[C@@H]3c4[nH]c5cc(OC)ccc5c4CCN3C[C@H]2C[C@@H](OC(=O)/C=C/c2cc(OC)c(OC)c(OC)c2)[C@@H]1OC`, for which the result (in the test filed under Homo sapiens; in test [1]; in the test on HL-60) was inactive.
Consider `COC(=O)[C@H]1[C@H]2C[C@@H]3c4[nH]c5ccccc5c4CCN3C[C@H]2CC(O)[C@@H]1O` (stereo partly specified), for which the result (in the test filed under Homo sapiens; in test [1]; with HL-60) was inactive.
As for `COC(=O)[C@H]1[C@H]2C[C@@H]3c4[nH]c5ccccc5c4CCN3C[C@H]2CC[C@@H]1O`, the outcome (in the test filed under Homo sapiens; in test [1]; in the test on HL-60) was inactive.
One may read the IC50 as the midpoint of a concentration-inhibition curve. For `CC[C@@]1(O)C(=O)OCc2c1cc1n(c2=O)Cc2cc3ccccc3nc2-1` [CAMPTOTHECIN], the IC50 is over 1000 µM in test [2] and 130 µM in the test with HL-60.
On to `COc1cc([C@@H]2c3cc4c(cc3[C@@H](O[C@@H]3O[C@@H]5CO[C@@H](C)O[C@H]5[C@H](O)[C@H]3O)[C@H]3COC(=O)[C@H]23)OCO4)cc(OC)c1O` [ETOPOSIDE], for which the IC50 was 40 µM in test [2], over 1000 µM on DNA topoisomerase 1 and 150 µM in the test on HL-60.
As to `O=C(O)[C@H]1[C@H]2C[C@@H]3c4[nH]c5ccccc5c4CCN3C[C@H]2CC[C@@H]1O` [ISORAUHIMBINIC ACID], the 50% inhibitory concentration (IC50) in test [2] was determined as 175 µM; on DNA topoisomerase 1, 40 µM; in the test with HL-60 it was 125 µM.
As for `COC(=O)[C@H]1[C@H]2C[C@@H]3c4[nH]c5cc(OC)ccc5c4CCN3C[C@H]2C[C@@H](OC(=O)c2cc(OC)c(OC)c(OC)c2)[C@@H]1OC` [RESERPINE], the IC50 in test [2] was 20 µM; on DNA topoisomerase 1 it was 160 µM; with HL-60, 67 µM.
In the case of `COC(=O)[C@@H]1[C@H]2C[C@H]3c4[nH]c5ccccc5c4CCN3C[C@@H]2CC[C@@H]1O` [YOHIMBINE], the 50% inhibitory concentration (IC50) in test [2] was determined as 125 µM; on DNA topoisomerase 1 it was 30 µM; in the test on HL-60, 84 µM. Moreover, the result (in the test listed under Homo sapiens; in test [1]; with HL-60) was inactive.
